Measured values: ChEMBL document CHEMBL1156951, “Oxazolomycins: natural product lead structures for novel antibacterials by click fragment conjugation” (2010)
Activity calls are given as the source filed them. The rule behind the calls is not given here.

Columns and labels:
Format in all cases: functional
Escherichia coli [1] = experiment: Antibacterial activity against Escherichia coli X580 at 4 mg/ml by hole plate assay; details: for zone of inhibition at 4000 µg/mL: read-out: DIZ
How it was run: (§1)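 Hole-plate bioassay with samples at 4 mg/ml in 7:3 DMSO/H₂O, loaded into wells of bioassay plates and incubated overnight at 37 °C. The read-out was inhibition zone diameter in mm (±1 mm).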

Staphylococcus aureus = experiment: Antibacterial activity against Staphylococcus aureus NCTC 6571 at 4 mg/ml by hole plate assay; how it was run: as §1
Escherichia coli [2] = experiment: Antibacterial activity against Escherichia coli X580 assessed as zone of diameter per molar relative to cephalosporin
How it was run: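 Hole-plate agar diffusion: test solutions were loaded into wells of bioassay plates and incubated overnight at 37 °C. Inhibition zone diameters were measured, and relative potency was expressed as zone diameter per M of analyte against standards prepared with cephalosporin C.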

Row | Structure (SMILES) | zone of inhibition at 4000 µg/mL (Escherichia coli [1]) | diameter of the inhibition zone (DIZ) (Staphylococcus aureus) | diameter of the inhibition zone (DIZ) (Escherichia coli [1]) | Activity (Escherichia coli [2]) | zone of inhibition at 4000 µg/mL (Staphylococcus aureus; read-out: DIZ)
1 | COC(=O)[C@]1(CO)NC(=O)C(C)(C)[C@@]1(O)C#CCCCCn1cc(CNC(=O)C(C)(C)C(O)CCCCc2ccccc2)nn1 (stereo partly drawn) | 14 mm | inactive |  |  | 
2 | CCCCCCCCC#C[C@]1(O)C(C)(C)C(=O)N2[C@@H](C(C)(C)C)OC[C@@]21C(=O)OC |  | inactive | inactive |  | 
3 | COC(=O)[C@]12CO[C@H](C(C)(C)C)N1C(=O)C(C)(C)[C@@]2(O)CCCCCc1cc(CNC(=O)C(C)(C)C(O)c2ccccc2)on1 (stereo partly drawn) |  | inactive | inactive |  | 
4 | COC(=O)[C@]12CO[C@H](C(C)(C)C)N1C(=O)C(C)(C)[C@@]2(O)C#CCCCCBr | 14 mm | inactive |  | 0.05% | 
5 | COC(=O)[C@]1(CO)NC(=O)C(C)(C)[C@@]1(O)C#CCCCCn1cc(CNC(=O)C(C)(C)C(O)c2ccccc2)nn1 (stereo partly drawn) | 15 mm | inactive |  |  | 
6 | COC(=O)[C@]12CO[C@H](C(C)(C)C)N1C(=O)C(C)(C)[C@@]2(O)CCCCCc1cc(CNC(=O)C(C)(C)C(O)CCCCc2ccccc2)on1 (stereo partly drawn) | 15 mm | inactive |  |  | 
7 | COC(=O)[C@]1(CO)NC(=O)C(C)(C)[C@@]1(O)CCCCCc1cc(CNC(=O)C(C)(C)C(O)c2ccccc2)on1 (stereo partly drawn) | 13 mm | inactive |  |  | 
8 | CCCCCCCC(O)C(C)(C)C(=O)NCc1cc(CCCCC[C@]2(O)C(C)(C)C(=O)N[C@@]2(CO)C(=O)OC)no1 (stereo partly drawn) | 17 mm | inactive |  | 0.2% | 
9 | CCCCCCCC(O)C(C)(C)C(=O)NCc1cc(CCCCC[C@]2(O)C(C)(C)C(=O)N3[C@@H](C(C)(C)C)OC[C@@]32C(=O)OC)no1 (stereo partly drawn) |  | inactive | inactive |  | 
10 | COC(=O)[C@]1(CO)NC(=O)C(C)(C)[C@@]1(O)CCCCCc1cc(CNC(=O)C(C)(C)C(O)CCCCc2ccccc2)on1 (stereo partly drawn) | 14 mm | inactive |  | 0.1% | 
11 | COC(=O)[C@]1(CO)NC(=O)C(C)(C)[C@@]1(O)C#CCNC(=O)C(C)(C)C(O)c1ccccc1 (stereo partly drawn) |  | inactive | inactive |  | 
12 | CC1(C)C(=O)N[C@@](CO)(C(=O)O)[C@]1(O)C#Cc1ccccc1 |  | inactive | inactive |  | 
13 | COC(=O)[C@]12CO[C@H](C(C)(C)C)N1C(=O)C(C)(C)[C@@]2(O)CCCCCCO |  | inactive | inactive |  | 
14 | COC(=O)[C@]12CO[C@H](C(C)(C)C)N1C(=O)C(C)(C)[C@@]2(O)C#CCCCCO |  | inactive | inactive |  | 
15 | CCCCCCCC(O)C(C)(C)C(=O)NCc1cn(CCCCC#C[C@]2(O)C(C)(C)C(=O)N3[C@@H](C(C)(C)C)OC[C@@]32C(=O)OC)nn1 (stereo partly drawn) | 14 mm | inactive |  |  | 
16 | CCCCCCCCC#C[C@]1(O)C(C)(C)C(=O)N[C@@]1(CO)C(=O)OC |  | inactive | inactive |  | 
17 | COC(=O)[C@]12CO[C@H](C(C)(C)C)N1C(=O)C(C)(C)[C@@]2(O)C#CCNC(=O)C(C)(C)C(O)c1ccccc1 (stereo partly drawn) | 17 mm | inactive |  | 0.1% | 
18 | COC(=O)[C@]1(CO)NC(=O)C(C)(C)[C@@]1(O)C#Cc1ccccc1 |  | inactive | inactive |  | 
19 | COC(=O)[C@]12CO[C@H](C(C)(C)C)N1C(=O)C(C)(C)[C@@]2(O)C#CCCCCn1cc(CNC(=O)C(C)(C)C(O)CCCCc2ccccc2)nn1 (stereo partly drawn) | 13 mm | inactive |  |  | 
20 | CCCCCCCC(O)C(C)(C)C(=O)NCc1cn(CCCCC#C[C@]2(O)C(C)(C)C(=O)N[C@@]2(CO)C(=O)OC)nn1 (stereo partly drawn) |  | inactive | inactive |  | 
21 | COC(=O)[C@]12CO[C@H](C(C)(C)C)N1C(=O)C(C)(C)[C@@]2(O)C#Cc1ccccc1 |  |  | inactive |  | 13 mm
22 | COC(=O)[C@]12CO[C@H](C(C)(C)C)N1C(=O)C(C)(C)[C@@]2(O)C#CCCCCn1cc(CNC(=O)C(C)(C)C(O)c2ccccc2)nn1 (stereo partly drawn) | 14 mm | inactive |  |  | 
